Results as given in ChEMBL document CHEMBL1255410, “Activity of the investigational fluoroquinolone finafloxacin against ciprofloxacin-sensitive and -resistant Acinetobacter baumannii isolates” (2010).
Values after ≈ are worked out from the molar mass of the structure shown.

How the values were obtained:
Format in all cases: functional
Acinetobacter baumannii [1] = assay: Antimicrobial activity against Acinetobacter baumannii isolate 36 harboring GyrA Ser83-Leu mutation at pH 7.2
In short: (§1)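 Agar dilution MIC on Mueller-Hinton agar. For the acidic condition, HCl was added to bring the agar to pH 5.8 before pouring the antibiotic plates, and the pH was checked after the agar set. The standard condition was pH 7.2. Both drugs' plates were made the same day from fresh medium, and MICs were read at the same time.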

Acinetobacter baumannii [2] = assay: Antimicrobial activity against Acinetobacter baumannii isolate 52 harboring GyrA Ser83-Leu and ParC Ser80-Leu mutation at pH 5.8; in short: as §1
Acinetobacter baumannii [3] = assay: Antimicrobial activity against Acinetobacter baumannii isolate 24 harboring GyrA Ser83-Leu mutation at pH 7.2
In short: (§2)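 MIC by agar dilution on Mueller-Hinton agar under standard conditions (pH 7.2), against isolates with characterized gyrA/parC genes. Agar pH was checked after solidifying. Plates for both drugs were prepared the same day from freshly made media, and MICs were determined simultaneously with the pH 5.8 set.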

Acinetobacter baumannii [4] = assay: Antimicrobial activity against Acinetobacter baumannii isolate 61 harboring GyrA Ser83-Leu and ParC Ser80-Leu mutation at pH 5.8
In short: (§3)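 Agar dilution MIC on Mueller-Hinton agar acidified to pH 5.8 with HCl before the antibiotic-containing plates were poured. Agar pH was checked after solidifying. Plates were made the same day from fresh medium. Both fluoroquinolones were tested simultaneously against A. baumannii isolates with characterized gyrA/parC genes. MICs are in μg/ml.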

Acinetobacter baumannii [5] = assay: Antimicrobial activity against Acinetobacter baumannii isolate 11 at pH 7.2; in short: as §2
Acinetobacter baumannii [6] = assay: Antimicrobial activity against Acinetobacter baumannii isolate 6 at pH 5.8; in short: as §3
Acinetobacter baumannii [7] = assay: Antimicrobial activity against Acinetobacter baumannii isolate 16 at pH 5.8
In short: (§4)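 MIC by agar dilution on Mueller-Hinton agar acidified to pH 5.8 with HCl before antibiotic-containing plates were poured. Agar pH was rechecked once the agar had solidified. Isolates had characterized gyrA/parC genes. Plates for both drugs were made the same day from fresh media, and MICs were read in parallel with the standard-pH set.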

Acinetobacter baumannii [8] = assay: Antimicrobial activity against Acinetobacter baumannii isolate 61 harboring GyrA Ser83-Leu and ParC Ser80-Leu mutation at pH 7.2
In short: (§5)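 Agar dilution MIC on Mueller-Hinton agar under standard conditions (pH 7.2). Antibiotic-containing plates were made the same day from freshly prepared medium. Agar pH was checked after solidifying. Both fluoroquinolones were tested simultaneously against A. baumannii isolates with characterized gyrA/parC genes. MICs are in μg/ml.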

Acinetobacter baumannii [9] = assay: Antimicrobial activity against Acinetobacter baumannii isolate 59 harboring GyrA Ser83-Leu and ParC Glu84-Lys mutation at pH 5.8; in short: as §3
Acinetobacter baumannii [10] = assay: Antimicrobial activity against Acinetobacter baumannii isolate 21 harboring GyrA Ser83-Leu mutation at pH 7.2; in short: as §2
Acinetobacter baumannii [11] = assay: Antimicrobial activity against Acinetobacter baumannii isolate 37 harboring GyrA Ser83-Leu mutation at pH 7.2; in short: as §1
Acinetobacter baumannii [12] = assay: Antimicrobial activity against adeB overexpressing Acinetobacter baumannii isolate 68 harboring GyrA Ser83-Leu and ParC Ser80-Leu mutation at pH 5.8; in short: as §3
Acinetobacter baumannii [13] = assay: Antimicrobial activity against Acinetobacter baumannii isolate 5 at pH 5.8; in short: as §1
Acinetobacter baumannii [14] = assay: Antimicrobial activity against Acinetobacter baumannii isolate 50 harboring GyrA Ser83-Leu and ParC Ser80-Leu mutation at pH 7.2; in short: as §1
Acinetobacter baumannii [15] = assay: Antimicrobial activity against Acinetobacter baumannii isolate 55 harboring GyrA Ser83-Leu and ParC Ser80-Leu mutation at pH 5.8; in short: as §1
Acinetobacter baumannii [16] = assay: Antimicrobial activity against Acinetobacter baumannii isolate 14 at pH 7.2; in short: as §2
Acinetobacter baumannii [17] = assay: Antimicrobial activity against Acinetobacter baumannii isolate 48 harboring GyrA Ser83-Leu and ParC Ser80-Leu mutation at pH 5.8; in short: as §1
Acinetobacter baumannii [18] = assay: Antimicrobial activity against Acinetobacter baumannii isolate 12 at pH 5.8; in short: as §4
Acinetobacter baumannii [19] = assay: Antimicrobial activity against Acinetobacter baumannii isolate 48 harboring GyrA Ser83-Leu and ParC Ser80-Leu mutation at pH 7.2; in short: as §1
Acinetobacter baumannii [20] = assay: Antimicrobial activity against adeB overexpressing Acinetobacter baumannii isolate 67 harboring GyrA Ser83-Leu and ParC Ser80-Leu mutation at pH 5.8; in short: as §3
Acinetobacter baumannii [21] = assay: Antimicrobial activity against Acinetobacter baumannii isolate 8 at pH 7.2; in short: as §5
Acinetobacter baumannii [22] = assay: Antimicrobial activity against Acinetobacter baumannii isolate 29 harboring GyrA Ser83-Leu mutation at pH 7.2; in short: as §2
Acinetobacter baumannii [23] = assay: Antimicrobial activity against Acinetobacter baumannii isolate 24 harboring GyrA Ser83-Leu mutation at pH 5.8; in short: as §4
Acinetobacter baumannii [24] = assay: Antimicrobial activity against Acinetobacter baumannii isolate 31 harboring GyrA Ser83-Leu mutation at pH 5.8; in short: as §4
Acinetobacter baumannii [25] = assay: Antimicrobial activity against Acinetobacter baumannii isolate 42 harboring GyrA Ser83-Leu mutation at pH 7.2; in short: as §1
Acinetobacter baumannii [26] = assay: Antimicrobial activity against Acinetobacter baumannii isolate 23 harboring GyrA Glu87-Gly mutation at pH 5.8; in short: as §4
Acinetobacter baumannii [27] = assay: Antimicrobial activity against Acinetobacter baumannii isolate 51 harboring GyrA Ser83-Leu and ParC Ser80-Leu mutation at pH 7.2; in short: as §1
Acinetobacter baumannii [28] = assay: Antimicrobial activity against Acinetobacter baumannii isolate 26 harboring GyrA Ser83-Leu mutation at pH 5.8; in short: as §4
Acinetobacter baumannii [29] = assay: Antimicrobial activity against adeB overexpressing Acinetobacter baumannii isolate 67 harboring GyrA Ser83-Leu and ParC Ser80-Leu mutation at pH 7.2; in short: as §5
Acinetobacter baumannii [30] = assay: Antimicrobial activity against Acinetobacter baumannii isolate 2 at pH 7.2; in short: as §2
Acinetobacter baumannii [31] = assay: Antimicrobial activity against Acinetobacter baumannii isolate 38 harboring GyrA Ser83-Leu mutation at pH 5.8; in short: as §1
Acinetobacter baumannii [32] = assay: Antimicrobial activity against Acinetobacter baumannii isolate 32 harboring GyrA Ser83-Leu mutation at pH 7.2; in short: as §1
Acinetobacter baumannii [33] = assay: Antimicrobial activity against Acinetobacter baumannii isolate 41 harboring GyrA Ser83-Leu mutation at pH 5.8; in short: as §1
Acinetobacter baumannii [34] = assay: Antimicrobial activity against Acinetobacter baumannii isolate 58 harboring GyrA Ser83-Leu and ParC Ser80-Leu mutation at pH 5.8; in short: as §3
Acinetobacter baumannii [35] = assay: Antimicrobial activity against Acinetobacter baumannii isolate 9 at pH 7.2; in short: as §5
Acinetobacter baumannii [36] = assay: Antimicrobial activity against Acinetobacter baumannii isolate 17 at pH 5.8; in short: as §4
Acinetobacter baumannii [37] = assay: Antimicrobial activity against Acinetobacter baumannii isolate 34 harboring GyrA Ser83-Leu mutation at pH 7.2; in short: as §1
Acinetobacter baumannii [38] = assay: Antimicrobial activity against Acinetobacter baumannii isolate 33 harboring GyrA Ser83-Leu mutation at pH 7.2; in short: as §1
Acinetobacter baumannii [39] = assay: Antimicrobial activity against Acinetobacter baumannii isolate 65 harboring GyrA Ser83-Leu and ParC Ser80-Leu mutation at pH 5.8; in short: as §3
Acinetobacter baumannii [40] = assay: Antimicrobial activity against Acinetobacter baumannii isolate 18 at pH 5.8; in short: as §4
Acinetobacter baumannii [41] = assay: Antimicrobial activity against Acinetobacter baumannii isolate 60 harboring GyrA Ser83-Leu and ParC Ser80-Leu mutation at pH 7.2; in short: as §5

N#Cc1c(N2C[C@@H]3NCCO[C@H]3C2)c(F)cc2c(=O)c(C(=O)O)cn(C3CC3)c12 [FINAFLOXACIN]
MIC (Acinetobacter baumannii [1]): 16 µg/mL (≈ 40.2 µM) | MIC (Acinetobacter baumannii [2]): 2 µg/mL (≈ 5.02 µM) | MIC (Acinetobacter baumannii [3]): 16 µg/mL (≈ 40.2 µM) | MIC (Acinetobacter baumannii [4]): 8 µg/mL (≈ 20.1 µM) | MIC (Acinetobacter baumannii [5]): 0.25 µg/mL (≈ 0.628 µM) | MIC (Acinetobacter baumannii [6]): 0.06 µg/mL (≈ 0.151 µM) | MIC (Acinetobacter baumannii [7]): 0.12 µg/mL (≈ 0.301 µM) | MIC (Acinetobacter baumannii [8]): 64 µg/mL (≈ 161 µM) | MIC (Acinetobacter baumannii [9]): 8 µg/mL (≈ 20.1 µM) | MIC (Acinetobacter baumannii [10]): 1 µg/mL (≈ 2.51 µM) | MIC (Acinetobacter baumannii [11]): 16 µg/mL (≈ 40.2 µM) | MIC (Acinetobacter baumannii [12]): 4 µg/mL (≈ 10 µM) | MIC (Acinetobacter baumannii [13]): 0.06 µg/mL (≈ 0.151 µM) | MIC (Acinetobacter baumannii [14]): 16 µg/mL (≈ 40.2 µM) | MIC (Acinetobacter baumannii [15]): 4 µg/mL (≈ 10 µM) | MIC (Acinetobacter baumannii [16]): 1 µg/mL (≈ 2.51 µM) | MIC (Acinetobacter baumannii [17]): 2 µg/mL (≈ 5.02 µM) | MIC (Acinetobacter baumannii [18]): 0.12 µg/mL (≈ 0.301 µM) | MIC (Acinetobacter baumannii [19]): 16 µg/mL (≈ 40.2 µM) | MIC (Acinetobacter baumannii [20]): 4 µg/mL (≈ 10 µM) | MIC (Acinetobacter baumannii [21]): 0.25 µg/mL (≈ 0.628 µM) | MIC (Acinetobacter baumannii [22]): 32 µg/mL (≈ 80.3 µM) | MIC (Acinetobacter baumannii [23]): 2 µg/mL (≈ 5.02 µM) | MIC (Acinetobacter baumannii [24]): 1 µg/mL (≈ 2.51 µM) | MIC (Acinetobacter baumannii [25]): 16 µg/mL (≈ 40.2 µM) | MIC (Acinetobacter baumannii [26]): 1 µg/mL (≈ 2.51 µM) | MIC (Acinetobacter baumannii [27]): 32 µg/mL (≈ 80.3 µM) | MIC (Acinetobacter baumannii [28]): 2 µg/mL (≈ 5.02 µM) | MIC (Acinetobacter baumannii [29]): 64 µg/mL (≈ 161 µM) | MIC (Acinetobacter baumannii [30]): 0.5 µg/mL (≈ 1.26 µM) | MIC (Acinetobacter baumannii [31]): 2 µg/mL (≈ 5.02 µM) | MIC (Acinetobacter baumannii [32]): 16 µg/mL (≈ 40.2 µM) | MIC (Acinetobacter baumannii [33]): 2 µg/mL (≈ 5.02 µM) | MIC (Acinetobacter baumannii [34]): 4 µg/mL (≈ 10 µM) | MIC (Acinetobacter baumannii [35]): 0.25 µg/mL (≈ 0.628 µM) | MIC (Acinetobacter baumannii [36]): 0.12 µg/mL (≈ 0.301 µM) | MIC (Acinetobacter baumannii [37]): 16 µg/mL (≈ 40.2 µM) | MIC (Acinetobacter baumannii [38]): 16 µg/mL (≈ 40.2 µM) | MIC (Acinetobacter baumannii [39]): 8 µg/mL (≈ 20.1 µM) | MIC (Acinetobacter baumannii [40]): 0.12 µg/mL (≈ 0.301 µM) | MIC (Acinetobacter baumannii [41]): 64 µg/mL (≈ 161 µM)
